For assay [1], the target named is T1, Equilibrative nucleoside transporter 1 (Homo sapiens, UniProt Q99808).
T1 sequence (Q99808 whole entry): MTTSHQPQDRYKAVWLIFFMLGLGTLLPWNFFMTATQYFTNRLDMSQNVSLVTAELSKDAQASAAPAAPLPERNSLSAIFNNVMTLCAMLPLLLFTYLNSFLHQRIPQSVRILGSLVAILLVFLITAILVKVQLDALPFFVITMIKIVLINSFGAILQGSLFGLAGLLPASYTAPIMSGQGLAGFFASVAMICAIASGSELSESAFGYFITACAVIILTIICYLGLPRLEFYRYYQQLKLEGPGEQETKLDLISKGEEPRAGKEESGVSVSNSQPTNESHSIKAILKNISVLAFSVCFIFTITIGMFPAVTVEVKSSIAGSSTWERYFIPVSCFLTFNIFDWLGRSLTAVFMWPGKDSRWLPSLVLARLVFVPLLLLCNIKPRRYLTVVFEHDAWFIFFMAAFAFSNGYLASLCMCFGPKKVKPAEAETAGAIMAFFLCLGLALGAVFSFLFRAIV
Nature of the assay: Displacement of SAENTA-fluorescein from human ENT1 in HL60 cells by flow cytometry. Format: cell-based, HL-60. The gist of the method: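 HL60 cells were preincubated with the inhibitor, then exposed to 50 nM SAENTA-fluorescein and analysed by flow cytometry (example inhibitor levels 5, 25 and 50 nM). IC50 is the concentration inhibiting 50% of SAENTA-fluorescein binding, from nonlinear regression of inhibitor concentration–fluorescence curves. Ki = IC50/(1+[S]/KD), using the SAENTA-fluorescein concentration and KD.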

In assay [2] the target is T1, Equilibrative nucleoside transporter 1. Nature of the assay: (§1) Binding affinity to human ENT1 in SK-PC1 cells by flow cytometry. Format: cell-based. In outline:
(§2)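 Apparent KD and Bmax of SAENTA-fluorescein on each cell line, from flow-cytometric binding over a range of SAENTA-fluorescein concentrations. Specific binding is total minus nonspecific fluorescence, with nonspecific fluorescence measured in the presence of 7.2 μM NBMPR. Saturation parameters come from curve fitting; Bmax is given as mean fluorescence units per 10^4 cells.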
Background: In flow cytometry, cells or beads pass a laser one at a time.

Assay [3] has as its target T2, Equilibrative nucleoside transporter 1 (Homo sapiens) (UniProt Q99808).
T2 sequence (whole entry): T1 sequence (Q99808 whole entry)
The description is as §1. Format: cell-based. In outline:
as §2

The target in assay [4] is T1, Equilibrative nucleoside transporter 1. Nature of the assay: (§3) Binding affinity to human ENT1 in Capan1 cells by flow cytometry. Format: cell-based, CAPAN-1. The gist of the method:
as §2

Assay [5] concerns the target T2, Equilibrative nucleoside transporter 1 (Homo sapiens). The assay is described as §3. Format: cell-based. The conditions noted are these: CAPAN-1. The gist of the method: as §2
Assay [6] deals with T1, Equilibrative nucleoside transporter 1. Nature of the assay: (§4) Binding affinity to human ENT1 in BX-PC3 cells by flow cytometry. Format: cell-based, BXPC-3. The gist of the method:
as §2

For assay [7], the target named is T2, Equilibrative nucleoside transporter 1 (Homo sapiens). Described as §4. Format: cell-based. The conditions noted are these: BXPC-3. The gist of the method:
as §2

Assay [8] has as its target T1, Equilibrative nucleoside transporter 1. The assay can be described thus: (§5) Binding affinity to human ENT1 in HL60 cells by flow cytometry. Format: cell-based, HL-60. In outline: as §2
The target of assay [9] is T2, Equilibrative nucleoside transporter 1 (Homo sapiens). The description is as §5. Format: cell-based. The conditions noted are these: HL-60. In outline: as §2
Assay [10] addresses T1, Equilibrative nucleoside transporter 1. Nature of the assay: (§6) Binding affinity to human ENT1 in panc1 cells by flow cytometry. Format: cell-based. In outline:
as §2

For assay [11], the target named is T2, Equilibrative nucleoside transporter 1 (Homo sapiens). The assay is described as §6. Format: cell-based. In outline:
as §2

The target of assay [12] is T1, Equilibrative nucleoside transporter 1. The assay can be described thus: (§7) Binding affinity to human ENT1 in MIA-PaCa2 cells by flow cytometry. Format: cell-based. In outline: as §2
Assay [13] deals with T2, Equilibrative nucleoside transporter 1 (Homo sapiens). The description is as §7. Format: cell-based. The gist of the method:
as §2

As to `O=C(CCCCCNC(=O)c1cccc(I)c1)NCCSC[C@H]1O[C@@H](n2cnc3c(NCc4ccc([N+](=O)[O-])cc4)ncnc32)[C@H](O)[C@@H]1O`, in assay [1], the IC50 came out at 1.4 nM and the Ki worked out at 0.018 nM.
Turning to `O=C(CCCCCNC(=O)c1ccc(F)cc1)NCCSC[C@H]1O[C@@H](n2cnc3c(NCc4ccc([N+](=O)[O-])cc4)ncnc32)[C@H](O)[C@@H]1O`, in [1], the IC50 was found to be 5.1 nM and the affinity corresponds to a Ki of 0.064 nM.
Turning to `O=C(CCCCCNC(=O)c1ccc2c(c1)C(=O)OC21c2ccc(O)cc2Oc2cc(O)ccc21)NCCSC[C@H]1O[C@@H](n2cnc3c(NCc4ccc([N+](=O)[O-])cc4)ncnc32)[C@H](O)[C@@H]1O`, the Kd in assay [2] stood at 0.4 nM; in assay [4] it was 0.32 nM; in assay [6], 0.36 nM; in [8], 0.26 nM; in [10] it was 3.8 nM; in [12], 0.91 nM. Moreover, the Bmax in assay [3] was 2.6 MFU; in assay [5], 9.5 MFU; in assay [7] it was 6.7 MFU; in assay [9], 21.1 MFU; in [11], 49.8 MFU; in [13], 30.7 MFU.

What is called IC50 is the midpoint of a concentration-inhibition curve. The low end stands for greater potency, the high end for weaker potency. Broadly, the Ki is a measure of affinity in units of concentration, obtained from inhibition or displacement. By Kd is commonly meant the equilibrium constant for the complex coming apart.

The record behind these values is ChEMBL document CHEMBL1155315, “Towards to hENT1-nucleoside transporter selective imaging agents. Synthesis and in vitro evaluation of the radiolabeled SAENTA analogues” (Bioorg Med Chem Lett, 2009).
